Compounds with a hit are over-represented: about 3% of the library has one in this group of screens.
S1P3 agonist = human S1P3 receptor agonists, primary screen, cell-based, primary and confirmation, NFAT-BLA reporter | Sphingosine 1-phosphate receptor 3 (Homo sapiens), Q99500 | S1P3 NFAT-BLA reporter cells, agonism, FRET ratio; relative to 1 µM S1P, basal subtracted | activation, % at 4.5 µM | 60,000 tested, 0.1% active;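 active means activation above the screen-wide mean plus 3 SD, cut at about 4.5% in these data, passing the limit was not always enough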
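material = human S1P3 NFAT-BLA reporter CHO cells | schedule = 4 h compound at 37 °C, 2 h substrate at RT | measured by = fluorescent BLA substrate, ex 405 nm, em 460/535 nm ratio | controls = 1 µM S1P reference | replication = primary once, confirmation triplicate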
5HT1E antag = 5-HT1E receptor antagonists, primary screen, cell-based, HTS; 5-hydroxytryptamine receptor 1E (Homo sapiens), P28566; CHO 5-HT1E Ga15 NFAT-bla reporter, FRET, antagonist; inhibition, % at 6 µM; 65,000 tested, 0.99% active; AID 571, 2007;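 active means inhibition above a set limit, the mean inhibition across every tested compound plus 3 SD, cut at about 29% in these data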;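 further: signal is the 460 over 535 nm emission ratio of beta-lactamase substrate; 0% = agonist plus DMSO wells and 100% = wells without agonist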
5HT1E ag = 5-HT1E receptor agonists, primary screen, cell-based, HTS; 5-hydroxytryptamine receptor 1E (Homo sapiens), P28566; CHO 5-HT1E Ga15 NFAT-bla reporter, FRET; 0% DMSO wells, 100% control agonist wells; activation, % at 6 µM; 65,000 tested, 0.69% active; AID 574, 2007;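 active means activation above a set limit, the screen-wide mean activation plus 3 SD, cut at about 8.5% in these data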;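 further: 100% = positive control agonist at 1 µM giving full maximal response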
S1P1 ag pot = S1P1 agonists and agonism potentiators, primary screen, cell-based, primary and confirmation screens, CRE-bla reporter; S1P1 CRE-bla cells, forskolin, beta-lactamase FRET, potentiator mode; S1P1 agonist co-added at EC20, 2 nM; 100% = saturating reference agonist, 0% = basal; 56,000 tested, 0.57% active; activation, % at 9.5 µM; Sphingosine 1-phosphate receptor 1 (Homo sapiens), P21453;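 active means activation above a cutoff set at the mean activation of all tested compounds plus 3 SD, cut at about 54% in these data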;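 further: forskolin at 4 µM as EC80 and the EC20 agonist is SEW2871; 100% = SEW2871 at its EC100 plus forskolin at EC80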
HTR1A agonist = human 5-HT1a receptor agonists, primary screen, cell-based, CHO, Ga15 NFAT-bla reporter | 5-hydroxytryptamine receptor 1A (Homo sapiens), P08908 | CHO 5-HT1a Ga15 NFAT-bla reporter, FRET ratio; 0% basal, 100% maximal reference agonist | activation, % at 10 µM | 65,000 tested, 0.56% active;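 active means activation above the screen-wide mean activation plus 3 SD, cut at about 19% in these data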;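 further: 0% = DMSO wells and 100% = 5-CT at EC100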
Target sequence (P08908 whole entry, looked up): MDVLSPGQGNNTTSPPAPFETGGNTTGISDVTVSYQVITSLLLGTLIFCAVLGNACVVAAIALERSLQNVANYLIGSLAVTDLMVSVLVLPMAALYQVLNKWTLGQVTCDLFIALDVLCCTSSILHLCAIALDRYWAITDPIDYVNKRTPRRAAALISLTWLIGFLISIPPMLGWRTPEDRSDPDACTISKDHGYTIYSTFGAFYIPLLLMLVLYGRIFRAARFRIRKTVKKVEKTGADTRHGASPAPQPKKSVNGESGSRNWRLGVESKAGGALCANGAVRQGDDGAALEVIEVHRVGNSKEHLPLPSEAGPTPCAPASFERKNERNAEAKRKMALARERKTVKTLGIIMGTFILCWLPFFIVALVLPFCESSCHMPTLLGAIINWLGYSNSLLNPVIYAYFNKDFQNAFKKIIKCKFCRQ
5HT1a antag = human 5-HT1a receptor antagonists, primary screen, cell-based, CHO, Ga15 NFAT-bla reporter; 5-hydroxytryptamine receptor 1A (Homo sapiens), P08908; AID 612, 2007; inhibition, % at 10 µM; CHO 5-HT1a Ga15 NFAT-bla reporter, antagonist mode; 62,000 tested, 0.68% active;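 active means inhibition above the mean of all tested compounds plus 3 SD, cut at about 43% in these data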;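 further: receptor stimulated by 5-CT agonist at 100 nM near EC80; beta-lactamase reporter measured by ratiometric fluorescence of a cleavable substrate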
Numbers without * were called inactive; / = not tested or not shown.

SMILES | S1P3 agonist | 5HT1E antag | 5HT1E ag | S1P1 ag pot | HTR1A agonist | 5HT1a antag
Cc1nc(NC(=O)CSc2ccccc2N)sc1C | 0 | 0 | 0 | -6 | -2 | 2
CON(C)c1nc(OCCNC(=O)OCc2ccc(Cl)cc2Cl)nc(N(C)C)n1 | 0 | -9 | 0 | -26 | -2 | -14
O=C(Nc1ccc(N2CCOCC2)c(Cl)c1)c1c(F)c(F)c(F)c(F)c1F | -1 | 14 | -1 | / | -7 | 0
COc1ccc(NC(=O)Cn2cccc2)cc1Cl | 0 | 6 | -1 | 0 | 141* | 3
C=CCn1c(N(C)C)nc2c1c(=O)[nH]c(=O)n2C | -1 | -4 | 1 | -11 | 0 | -11
COc1ccc(NC(=O)CCCNS(=O)(=O)c2cccs2)cc1 | / | 6 | -2 | / | 0 | 15
CSc1nc2sc3c(c2c2nnnn12)CCC3 | -1 | -4 | 0 | -4 | -1 | /
CC1Oc2ccccc2N(CC(=O)N2CCc3ccccc32)C1=O (stereo not given) | -1 | -4 | 0 | 7 | -5 | 5
COc1ccc(CCNc2nc(C)nc3c2oc2ccccc23)cc1OC | / | 8 | -1 | / | 0 | 11
O=C(Nc1ccc(N2CCOCC2)cc1)c1cnsn1 | -2 | 1 | -1 | 13 | -2 | -14
COc1ccc(-c2nnc3sc(-c4cccs4)nn23)cc1OC | 0 | 36* | 1 | -29 | 1 | -16
CC(=O)c1ccc(NC(=O)N2CCN(c3cccc(Cl)c3)CC2)cc1 | -2 | 24 | 3 | 65* | -1 | 33
Oc1c(C(Nc2ccccn2)c2ccccn2)ccc2cccnc12 (stereo not given) | 0 | 43* | 0 | 12 | -2 | 48*
COC(=O)c1[nH]c2cc(OC)c(OC)cc2c1NC(=O)CN1CCN(Cc2ccccc2)CC1 | 0 | 39* | 0 | -29 | 1 | 7
O=C(O)c1ccccc1C(=O)N1CCN(c2cccc(Cl)c2)CC1 | 0 | 1 | 45* | 12 | 4 | 21
O=C(CCN1CCN(c2ccccc2F)CC1)Nc1ccc2c(c1)OCO2 | 0 | 0 | 0 | -5 | 8 | 84*
CCSc1nc(N2CCOCC2)c2c(c1C#N)CCCC2 | 4.7* | 4 | 1 | 54 | 8 | -15
O=C(O)C1CCCCC1C(=O)NCCc1c[nH]c2ccccc12 (stereo not given) | 0 | 14 | 99* | 12 | 22* | -6
Cc1cccc(Cn2c(=O)c3c(nc4n3CCCN4Cc3ccccc3)n(C)c2=O)c1 | -1 | -13 | 1 | 6 | 2 | 10
O=C(Cn1cc2c(n1)CCCCC2)NC1CCN(Cc2ccccc2)CC1 | 1 | -1 | 0 | -9 | 29* | 7
CCOc1ccccc1N(C(=O)CNC(=O)c1ccco1)C(C(=O)NC(C)(C)C)c1ccncc1 (stereo not given) | 0 | -4 | 1 | 10 | -3 | -5
COc1ccc(-n2nc3ccc(NS(C)(=O)=O)cc3n2)cc1Cl | -1 | 11 | 0 | 103* | -2 | 10
COc1ccc(C(=O)C(CN2CCOCC2)c2ccccc2)cc1F (stereo not given) | -1 | 39* | 0 | 80 | -2 | 76*
Clc1ccccc1CNc1ncnc2nc[nH]c12 | -1 | -10 | 1 | 9 | 47* | 3
COC(=O)c1cc(-c2c(C)oc3cc(O)ccc3c2=O)c(C)o1 | 0 | 1 | 0 | -28 | 51* | 0
SMILES | S1P3 agonist | 5HT1E antag | 5HT1E ag | S1P1 ag pot | HTR1A agonist | 5HT1a antag
Cn1c(=N)c(S(=O)(=O)c2ccccc2)cc2c(=O)n3ccccc3nc21 | 1 | -1 | 5 | -58 | 12 | -18
COc1ccc(CCNC(=O)C2CCN(Cc3nc(-c4cccc(Cl)c4)oc3C)CC2)cc1OC | -1 | -11 | 2 | 20 | 1 | 1
Cc1cc(NC(=O)CSc2nc3ccccc3c(=O)n2C2CCCC2)no1 | 0 | 65* | 1 | / | 0 | 58*
O=C(NCCCN1CCN(c2ccc(F)cc2)CC1)c1cccc(N2CCCC2=O)c1 | -1 | 13 | 0 | 12 | -2 | 71*
COc1ccc(OCc2nc(C#N)c(N3CCN(c4ccc(OC)cc4)CC3)o2)cc1 | -2 | 7 | 0 | 10 | -2 | 52*
CN1CCN(C2=C(Cl)C(=O)N(C3CCCCC3)C2=O)CC1 | -1 | 28 | 39* | 15 | 4 | 12
Cc1ccc(-c2nnn(CCC(=O)NC3CCCC3)n2)cc1 | 0 | 1 | 0 | -20 | -3 | 13
NC(=O)C1CCN(C(=O)CSc2nc3c(c(-c4ccccc4)n2)CCCC3)CC1 | -1 | 17 | -2 | 5 | -1 | 14
CCN1CCn2c1nc(N1CCCCC1)nc2=O | -1 | -9 | 9.4* | -18 | 1 | 7
c1ccc(CNC2=NCCCCC2)cc1 | -1 | 4 | 13* | 16 | -2 | 10
Clc1ccc(-n2nnnc2Sc2ncnc3sccc23)cc1 | 1 | 82* | 0 | 82* | -2 | 69*
Fc1ccc(N2CCN(C(c3cccs3)c3nnnn3CCc3ccccc3)CC2)cc1 (stereo not given) | 1 | -5 | 1 | 19 | 2 | 25
CC1(C)CC(=O)C(C=Nc2ccc3[nH]ncc3c2)=C(O)C1 | -2 | 18 | 0 | 99* | -3 | 17
CCC(C)NC(=O)N[C@@H](Cc1ccccc1)C(=O)O (stereo not given in full) | 0 | 1 | 0 | -21 | 61* | -2
COC(=O)c1cnn(C(=O)c2cc(OC)ccc2Br)c1N | 1 | 2 | 0 | -6 | -3 | -8
COc1nc(OC)nc(N2CCC(C(=O)Nc3cccc4c3CCCC4)CC2)n1 | 0 | 1 | 0 | -2 | 22* | 0
O=C1c2ccccc2C(Nc2ccc(F)cc2F)N1CCN1CCOCC1 (stereo not given) | -1 | 12 | 1 | -12 | -2 | 6
Cc1nn(-c2ccccc2)c(Cl)c1C(=O)N1CCN(c2ncnc3c2cnn3-c2ccccc2)CC1 | -1 | 56* | -1 | 28 | 0 | 63*
O=C(CN1CCC(NC(=O)Nc2ccccc2-c2ccccc2)CC1)NCc1ccco1 | -1 | 7 | -1 | -6 | 0 | 8
O=C(OCCN1C(=O)c2ccccc2C1=O)C1CCN(S(=O)(=O)c2cccs2)CC1 | / | -8 | 0 | / | -1 | -12
O=C(CCN1CCCC1Cc1ccccc1)c1ccc2c(c1)OCCO2 (stereo not given) | -5 | 16 | 8.9* | 42 | -1 | /
CCCCn1c(=N)n(CC(O)COc2cccc(C)c2)c2ccccc21 (stereo not given) | -1 | 0 | 0 | -30 | -1 | 43*

Screens deposited in PubChem by The Scripps Research Institute Molecular Screening Center.
